The values that follow come from ChEMBL document CHEMBL4680159, “Novel modified leucine and phenylalanine dipeptides modulate viability and attachment of cancer cells” (2020).

Each structure is given as a SMILES string. Activity calls are given as the source filed them. The calls are words filed in the database; no cut-off is given here.

One test relates to K562. The test is described as follows: Antiproliferative activity against human K562 cells assessed as growth inhibition measured after 72 hrs by calcein AM dye-based fluorescence assay. It is filed as functional. In short, it runs like this:
(§1)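 Cells exposed to three-fold compound dilutions in triplicate for 72 h. Calcein AM then added and live-cell fluorescence read at 485/538 nm (ex/em). GI50 taken from dose-response curves. Values from at least triplicate measurements.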

The next test concerns CCRF-CEM. Description: Antiproliferative activity against human CEM cells assessed as growth inhibition measured after 72 hrs by calcein AM dye-based fluorescence assay. It is filed as functional. In a few lines: as §1
The subject of another test is MCF7. The test is described as follows: Antiproliferative activity against human MCF7 cells assessed as growth inhibition measured after 72 hrs by calcein AM dye-based fluorescence assay. The class given is functional. In short, it runs like this:
as §1

The test system of test [1] is HCT-116. The test is described as follows: Antiproliferative activity against human HCT116 cells assessed as growth inhibition measured after 72 hrs by calcein AM dye-based fluorescence assay. The class given is functional. In short, it runs like this: as §1
A further test has as its system G-361. Description: Antiproliferative activity against human G361 cells assessed as growth inhibition measured after 72 hrs by calcein AM dye-based fluorescence assay. It is filed as functional. In a few lines: as §1
The test system of test [2] is HCT-116. The test is described as follows: Antiproliferative activity against human HCT-116 cells assessed as increase in cell death at 25 uM measured after 24 hrs by IncuCyte live-cell imaging analysis. The class given is functional, cell-based. In a few lines:
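HCT-116 cells plated at 10 000 cells/well and exposed to compounds at 25 µM for 24 h. Cell membrane integrity/death followed in real time by live-cell imaging with a Cytotox Red reagent.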

In general, GI50 refers to the concentration giving 50% growth inhibition. For `O=C(N[C@@H](Cc1ccccc1)C(=O)N[C@@H](Cc1ccccc1)C(=O)Nc1ccc(C(F)(F)F)cc1)c1cc(Cl)ccc1OCc1ccccc1`, the 50% growth inhibitory concentration (GI50) in the test with K562 is 12.7 µM; in the test on CCRF-CEM, 11.3 µM.

As for `O=C(N[C@@H](Cc1ccccc1)C(=O)Nc1ccc(C(F)(F)F)cc1)c1cc(Cl)ccc1O`, the GI50 with K562 was 5.2 µM; in the test on CCRF-CEM it was 4.5 µM.

On to `CC(C)C[C@H](NC(=O)c1cc(Cl)ccc1O)C(=O)Nc1ccc(C(F)(F)F)cc1`, for which the GI50 with K562 and with CCRF-CEM was 5 µM throughout.

With `CC(C)C[C@H](NC(=O)c1cc(Cl)ccc1OCc1ccccc1)C(=O)Nc1ccc(C(F)(F)F)cc1`, the GI50 is > 50 µM with K562 and 35.4 µM in the test on CCRF-CEM.

Turning to `CC(C)C[C@H](NC(=O)c1cc(Cl)ccc1O)C(=O)N[C@@H](CC(C)C)C(=O)Nc1ccc(C(F)(F)F)cc1`, the GI50 was 5.3 µM in the test with MCF7; 5.8 µM in the test on HCT-116 [1]; 7.5 µM in the test with K562; 11.5 µM with G-361; 6.2 µM in the test with CCRF-CEM.

For `CC(C)C[C@H](NC(=O)c1cc(Cl)ccc1OCc1ccccc1)C(=O)N[C@@H](CC(C)C)C(=O)Nc1ccc(Cl)c(Cl)c1`, the GI50 with K562 was > 100 µM; with CCRF-CEM it was 56.4 µM.

In the case of `O=C(N[C@@H](Cc1ccccc1)C(=O)N[C@@H](Cc1ccccc1)C(=O)Nc1ccc(Cl)c(Cl)c1)c1cc(Cl)ccc1OCc1ccccc1`, the figures for the GI50 in the test with K562 and in the test with CCRF-CEM were 9.9 µM and 32.8 µM, respectively.

In the case of `COc1ccc(NC(=O)[C@H](CC(C)C)NC(=O)[C@H](CC(C)C)NC(=O)c2cc(Cl)ccc2OCc2ccccc2)cc1`, the GI50 in the test with K562 was 68.3 µM; in the test on CCRF-CEM, 53.2 µM.

As to `Cc1ccc(NC(=O)[C@H](CC(C)C)NC(=O)[C@H](CC(C)C)NC(=O)c2cc(Cl)ccc2O)cc1`, the concentration for 50% growth inhibition (GI50) is 30.7 µM in the test on K562 and 13.2 µM with CCRF-CEM.

As for `CC(C)C[C@H](NC(=O)c1cc(Cl)ccc1OCc1ccccc1)C(=O)N[C@@H](CC(C)C)C(=O)NC1CCCCC1`, the GI50 in the test with K562 is 19.8 µM; in the test on CCRF-CEM it was 9.8 µM.

As to `O=C(N[C@@H](Cc1ccccc1)C(=O)N[C@@H](Cc1ccccc1)C(=O)Nc1ccc(Cl)c(Cl)c1)c1cc(Cl)ccc1O`, the GI50 with MCF7 is 5.2 µM; in the test with HCT-116 [1], 3 µM; in the test with K562, 5.8 µM; in the test on G-361, 4.5 µM; with CCRF-CEM it was 3.1 µM.

Regarding `CC(C)C[C@H](NC(=O)c1cc(Cl)ccc1O)C(=O)N[C@@H](CC(C)C)C(=O)Nc1nccs1`, the figures for the GI50 with K562 and with CCRF-CEM were 31.1 µM and 19.7 µM, respectively.

`CC(C)C[C@H](NC(=O)c1cc(Cl)ccc1O)C(=O)N[C@@H](CC(C)C)C(=O)NC1CCCCC1`: the GI50 in the test on K562 is 55.7 µM; with CCRF-CEM, 38.2 µM.

`CC(C)C[C@H](NC(=O)c1cc(Cl)ccc1O)C(=O)N[C@@H](CC(C)C)C(=O)Nc1ccc(Cl)c(Cl)c1`: the GI50 with MCF7 is 4.1 µM; in the test with HCT-116 [1] it was 4 µM; in the test with K562 it was 3.2 µM; with G-361, 5.2 µM; with CCRF-CEM, 2.6 µM. The result in the test with HCT-116 [2] was inactive.

`O=C(N[C@@H](Cc1ccccc1)C(=O)N[C@@H](Cc1ccccc1)C(=O)Nc1ccc(C(F)(F)F)cc1)c1cc(Cl)ccc1O`: the GI50 with MCF7 was 5.6 µM; with HCT-116 [1], 4.5 µM; in the test with K562, 5.1 µM; with G-361 it was 5.1 µM; in the test with CCRF-CEM, 4.7 µM.

Regarding `CC(C)C[C@H](NC(=O)c1cc(Cl)ccc1O)C(=O)N[C@@H](CC(C)C)C(=O)N1CCOCC1`, the values for the GI50 in the test on K562 and in the test with CCRF-CEM were > 50 µM and 54.9 µM, respectively.

As for `CC(C)C[C@H](NC(=O)c1cc(Cl)ccc1OCc1ccccc1)C(=O)N[C@@H](CC(C)C)C(=O)N1CCOCC1`, the figures for the GI50 in the test on K562 and in the test with CCRF-CEM were 21 µM and 20.1 µM, respectively.

As for `CC(C)C[C@H](NC(=O)c1cc(Cl)ccc1O)C(=O)N[C@@H](CC(C)C)C(=O)Nc1ccccc1`, the GI50 is 20.1 µM in the test with K562 and 10.2 µM in the test on CCRF-CEM.

Take `O=C(N[C@@H](Cc1ccccc1)C(=O)Nc1ccc(C(F)(F)F)cc1)c1cc(Cl)ccc1OCc1ccccc1`: the GI50 in the test with K562 was > 50 µM; with CCRF-CEM, 31.5 µM.

As for `CC(C)C[C@H](NC(=O)c1cc(Cl)ccc1OCc1ccccc1)C(=O)N[C@@H](CC(C)C)C(=O)Nc1ccccc1`, the GI50 in the test with K562 is 71.2 µM; in the test with CCRF-CEM, 48.9 µM.

For `Cc1ccc(NC(=O)[C@H](CC(C)C)NC(=O)[C@H](CC(C)C)NC(=O)c2cc(Cl)ccc2OCc2ccccc2)cc1`, the concentration for 50% growth inhibition (GI50) in the test with K562 is 87.7 µM; in the test on CCRF-CEM, 52.8 µM.

Regarding `COc1ccc(NC(=O)[C@H](CC(C)C)NC(=O)[C@H](CC(C)C)NC(=O)c2cc(Cl)ccc2O)cc1`, the GI50 with K562 is 51 µM; with CCRF-CEM it was 23.3 µM.

In the case of `CC(C)C[C@H](NC(=O)c1cc(Cl)ccc1OCc1ccccc1)C(=O)N[C@@H](Cc1ccccc1)C(=O)Nc1ccc(Cl)c(Cl)c1`, the GI50 with K562 was 57.5 µM; in the test on CCRF-CEM, 45.4 µM.

Turning to `CC(C)C[C@H](NC(=O)c1cc(Cl)ccc1OCc1ccccc1)C(=O)N[C@@H](CC(C)C)C(=O)Nc1ccc(C(F)(F)F)cc1`, the concentration for 50% growth inhibition (GI50) with K562 was 74.6 µM; in the test on CCRF-CEM, 59.9 µM.
